Measured values published in ChEMBL document CHEMBL1156948, “Statistical molecular design of a focused salicylidene acylhydrazide library and multivariate QSAR of inhibition of type III secretion in the Gram-negative bacterium Yersinia” (Bioorg Med Chem, 2010).
Calls of active or inactive are those of the source. The rule behind the calls is not given here.

system: Yersinia pseudotuberculosis YPIII; assay: Inhibition of T3S in Yersinia pseudotuberculosis YPIII expressing yopE-luxAB at 200 uM after 3 hrs by luciferase reporter gene assay
Method in brief: (§1)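 Strain YPIII pIB102 (yopE-luxAB) grown overnight at room temperature in BHI with 5 mM EGTA and 20 mM MgCl2 (calcium depletion), adjusted to OD600 0.088–0.095. Compound added from DMSO at 1.56–200 µM final (eight concentrations). Shaken 1 h at room temperature, then 2 h at 37 °C. Decanal added and light emission read immediately. Triplicates, repeated at least three times.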

Row | SMILES | inhibition [%]
1 | CC(C)(C)c1cc(/C=N/NC(=O)COc2ccc([N+](=O)[O-])cc2)c(O)c(C(C)(C)C)c1 | 4
2 | O=C(CCc1ccc(O)cc1)N/N=C/c1c(O)cc(O)cc1O | 46
3 | COc1cccc(/C=N/NC(=O)c2cc(OC)c(OC)c(OC)c2)c1O | 68
4 | COc1cc(Br)cc(/C=N/NC(=O)C(N)=O)c1O | 78
5 | O=C(N/N=C/c1cc([N+](=O)[O-])cc([N+](=O)[O-])c1O)c1ccc(Br)cc1 | 18

system: Yersinia pseudotuberculosis YPIII; assay: Inhibition of T3S in Yersinia pseudotuberculosis YPIII expressing yopE-luxAB at 25 uM after 3 hrs by luciferase reporter gene assay; method in brief: as §1

Row | SMILES | inhibition [%]
6 | CC(C)(C)c1cc(/C=N/NC(=O)COc2ccc([N+](=O)[O-])cc2)c(O)c(C(C)(C)C)c1 | 12
7 | O=C(CCc1ccc(O)cc1)N/N=C/c1c(O)cc(O)cc1O | 25
8 | COc1cccc(/C=N/NC(=O)c2cc(OC)c(OC)c(OC)c2)c1O | 20
9 | COc1cc(Br)cc(/C=N/NC(=O)C(N)=O)c1O | 10
10 | O=C(N/N=C/c1cc([N+](=O)[O-])cc([N+](=O)[O-])c1O)c1ccc(Br)cc1 | 19

system: Yersinia pseudotuberculosis; assay: Antibacterial activity against Yersinia pseudotuberculosis expressing pIB102 at 100 uM after 23 hrs by broth dilution assay; format: functional, organism-based
Method in brief: (§2)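 Wild-type pIB102 grown overnight in LB at room temperature, diluted to OD600 = 0.1 in LB with 2.5 mM CaCl2. Compound added from DMSO stock to final 50 and 100 µM. Incubated at 37 °C with absorbance at 595 nm read over 23 h.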

Row | SMILES | Activity
11 | CC(C)(C)c1cc(/C=N/NC(=O)COc2ccc([N+](=O)[O-])cc2)c(O)c(C(C)(C)C)c1 | inactive
12 | O=C(CCc1ccc(O)cc1)N/N=C/c1c(O)cc(O)cc1O | inactive
13 | COc1cccc(/C=N/NC(=O)c2cc(OC)c(OC)c(OC)c2)c1O | inactive
14 | COc1cc(Br)cc(/C=N/NC(=O)C(N)=O)c1O | inactive
15 | O=C(N/N=C/c1cc([N+](=O)[O-])cc([N+](=O)[O-])c1O)c1ccc(Br)cc1 | inactive

system: Yersinia pseudotuberculosis YPIII; assay: Inhibition of T3S in Yersinia pseudotuberculosis YPIII expressing yopE-luxAB at 50 uM after 3 hrs by luciferase reporter gene assay; method in brief: as §1

Row | SMILES | inhibition [%]
16 | CC(C)(C)c1cc(/C=N/NC(=O)COc2ccc([N+](=O)[O-])cc2)c(O)c(C(C)(C)C)c1 | 18
17 | O=C(CCc1ccc(O)cc1)N/N=C/c1c(O)cc(O)cc1O | 29
18 | COc1cccc(/C=N/NC(=O)c2cc(OC)c(OC)c(OC)c2)c1O | 43
19 | COc1cc(Br)cc(/C=N/NC(=O)C(N)=O)c1O | 9
20 | O=C(N/N=C/c1cc([N+](=O)[O-])cc([N+](=O)[O-])c1O)c1ccc(Br)cc1 | 22

system: Yersinia pseudotuberculosis YPIII; assay: Inhibition of T3S in Yersinia pseudotuberculosis YPIII expressing yopE-luxAB at 3.13 uM after 3 hrs by luciferase reporter gene assay; method in brief: as §1

Row | SMILES | inhibition [%]
21 | CC(C)(C)c1cc(/C=N/NC(=O)COc2ccc([N+](=O)[O-])cc2)c(O)c(C(C)(C)C)c1 | -2
22 | O=C(CCc1ccc(O)cc1)N/N=C/c1c(O)cc(O)cc1O | 18
23 | COc1cccc(/C=N/NC(=O)c2cc(OC)c(OC)c(OC)c2)c1O | 14
24 | COc1cc(Br)cc(/C=N/NC(=O)C(N)=O)c1O | -4
25 | O=C(N/N=C/c1cc([N+](=O)[O-])cc([N+](=O)[O-])c1O)c1ccc(Br)cc1 | -6

system: Escherichia coli; assay: Antibacterial activity against Escherichia coli DH5[alpha] at 100 uM after 23 hrs by broth dilution assay; format: functional, organism-based
Method in brief: (§3)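 Overnight LB culture of E. coli DH5α grown at 37 °C, diluted to OD600 0.1 in LB with 2.5 mM CaCl2; compound added from DMSO stock to final 50 or 100 µM. Incubated at 37 °C with absorbance at 595 nm followed over 23 h.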

Row | SMILES | Activity
26 | Cc1nnsc1C(=O)N/N=C/c1cc(F)cc(Cl)c1O | inactive
27 | CC(C)(C)c1cc(/C=N/NC(=O)COc2ccc([N+](=O)[O-])cc2)c(O)c(C(C)(C)C)c1 | inactive
28 | O=C(CCc1ccc(O)cc1)N/N=C/c1c(O)cc(O)cc1O | inactive
29 | COc1cccc(/C=N/NC(=O)c2cc(OC)c(OC)c(OC)c2)c1O | inactive
30 | COc1cc(Br)cc(/C=N/NC(=O)C(N)=O)c1O | inactive
31 | O=C(N/N=C/c1cc([N+](=O)[O-])cc([N+](=O)[O-])c1O)c1ccc(Br)cc1 | inactive

system: Yersinia pseudotuberculosis YPIII; assay: Inhibition of T3S in Yersinia pseudotuberculosis YPIII expressing yopE-luxAB at 6.25 uM after 3 hrs by luciferase reporter gene assay; method in brief: as §1

Row | SMILES | inhibition [%]
32 | CC(C)(C)c1cc(/C=N/NC(=O)COc2ccc([N+](=O)[O-])cc2)c(O)c(C(C)(C)C)c1 | 7
33 | O=C(CCc1ccc(O)cc1)N/N=C/c1c(O)cc(O)cc1O | 20
34 | COc1cccc(/C=N/NC(=O)c2cc(OC)c(OC)c(OC)c2)c1O | 17
35 | COc1cc(Br)cc(/C=N/NC(=O)C(N)=O)c1O | 1
36 | O=C(N/N=C/c1cc([N+](=O)[O-])cc([N+](=O)[O-])c1O)c1ccc(Br)cc1 | 9

system: Yersinia pseudotuberculosis YPIII; assay: Inhibition of T3S in Yersinia pseudotuberculosis YPIII expressing yopE-luxAB at 12.5 uM after 3 hrs by luciferase reporter gene assay; method in brief: as §1

Row | SMILES | inhibition [%]
37 | CC(C)(C)c1cc(/C=N/NC(=O)COc2ccc([N+](=O)[O-])cc2)c(O)c(C(C)(C)C)c1 | 14
38 | O=C(CCc1ccc(O)cc1)N/N=C/c1c(O)cc(O)cc1O | 23
39 | COc1cccc(/C=N/NC(=O)c2cc(OC)c(OC)c(OC)c2)c1O | 15
40 | COc1cc(Br)cc(/C=N/NC(=O)C(N)=O)c1O | 8
41 | O=C(N/N=C/c1cc([N+](=O)[O-])cc([N+](=O)[O-])c1O)c1ccc(Br)cc1 | 12

system: Yersinia pseudotuberculosis; assay: Antibacterial activity against Yersinia pseudotuberculosis expressing pIB102 at 50 uM after 23 hrs by broth dilution assay; format: functional, organism-based; method in brief: as §2

Row | SMILES | Activity
42 | CC(C)(C)c1cc(/C=N/NC(=O)COc2ccc([N+](=O)[O-])cc2)c(O)c(C(C)(C)C)c1 | inactive
43 | O=C(CCc1ccc(O)cc1)N/N=C/c1c(O)cc(O)cc1O | inactive
44 | COc1cccc(/C=N/NC(=O)c2cc(OC)c(OC)c(OC)c2)c1O | inactive
45 | COc1cc(Br)cc(/C=N/NC(=O)C(N)=O)c1O | inactive
46 | O=C(N/N=C/c1cc([N+](=O)[O-])cc([N+](=O)[O-])c1O)c1ccc(Br)cc1 | inactive

system: Escherichia coli; assay: Antibacterial activity against Escherichia coli DH5[alpha] at 50 uM after 23 hrs by broth dilution assay; format: functional, organism-based; method in brief: as §3

Row | SMILES | Activity
47 | Cc1nnsc1C(=O)N/N=C/c1cc(F)cc(Cl)c1O | inactive
48 | CC(C)(C)c1cc(/C=N/NC(=O)COc2ccc([N+](=O)[O-])cc2)c(O)c(C(C)(C)C)c1 | inactive
49 | O=C(CCc1ccc(O)cc1)N/N=C/c1c(O)cc(O)cc1O | inactive
50 | COc1cccc(/C=N/NC(=O)c2cc(OC)c(OC)c(OC)c2)c1O | inactive
51 | COc1cc(Br)cc(/C=N/NC(=O)C(N)=O)c1O | inactive
52 | O=C(N/N=C/c1cc([N+](=O)[O-])cc([N+](=O)[O-])c1O)c1ccc(Br)cc1 | inactive

system: Yersinia pseudotuberculosis YPIII; assay: Inhibition of T3S in Yersinia pseudotuberculosis YPIII expressing yopE-luxAB at 100 uM after 3 hrs by luciferase reporter gene assay; method in brief: as §1

Row | SMILES | inhibition [%]
53 | CC(C)(C)c1cc(/C=N/NC(=O)COc2ccc([N+](=O)[O-])cc2)c(O)c(C(C)(C)C)c1 | 18
54 | O=C(CCc1ccc(O)cc1)N/N=C/c1c(O)cc(O)cc1O | 36
55 | COc1cccc(/C=N/NC(=O)c2cc(OC)c(OC)c(OC)c2)c1O | 65
56 | COc1cc(Br)cc(/C=N/NC(=O)C(N)=O)c1O | 47
57 | O=C(N/N=C/c1cc([N+](=O)[O-])cc([N+](=O)[O-])c1O)c1ccc(Br)cc1 | 22
